Screening results: PubChem, The Scripps Research Institute Molecular Screening Center
Hits are enriched below; roughly 2.2% of the tested compounds scored in any of these assays.
NR2E3 ag-1 – NR2E3 agonists in two-hybrid cells, primary screen, cell-based, luminescence, CHO-S, Gal4-NCOR/VP16-NR2E3; Photoreceptor-specific nuclear receptor (Homo sapiens), Q9Y5X4; luciferase; inhibition of corepressor binding, % at 3.98 µM; actives 0.35% (n = 360,000); AID 602229, 2012;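 active = inhibition above the mean of all tested compounds plus 3 SD, cut at about 70% in these data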;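 also: 0% = DMSO with NR2E3 transfected cells and 100% = cells lacking NR2E3 construct; higher means lower luciferase signal from less NR2E3 corepressor binding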
COUP-TFII inh – NR2F2 transcriptional activity inhibitors, primary screen, cell-based, luciferase reporter, HEK293T, luminescence | AID 686940, 2013 | COUP transcription factor 2 (Homo sapiens), P24468 | HEK293T NGFI-A luciferase reporter | actives 0.7% (n = 370,000) | inhibition, % at 8.6 µM;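 active = inhibition above a per-plate cutoff, mean inhibition of test wells between control levels plus 3 SD, cut at about 38% in these data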;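 also: cells cotransfected with COUP-TFII expression vector driving the NGFI-A reporter; 0% = median of COUP-TF2 test wells and 100% = reporter-only cells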
Target sequence (P24468 whole entry, looked up): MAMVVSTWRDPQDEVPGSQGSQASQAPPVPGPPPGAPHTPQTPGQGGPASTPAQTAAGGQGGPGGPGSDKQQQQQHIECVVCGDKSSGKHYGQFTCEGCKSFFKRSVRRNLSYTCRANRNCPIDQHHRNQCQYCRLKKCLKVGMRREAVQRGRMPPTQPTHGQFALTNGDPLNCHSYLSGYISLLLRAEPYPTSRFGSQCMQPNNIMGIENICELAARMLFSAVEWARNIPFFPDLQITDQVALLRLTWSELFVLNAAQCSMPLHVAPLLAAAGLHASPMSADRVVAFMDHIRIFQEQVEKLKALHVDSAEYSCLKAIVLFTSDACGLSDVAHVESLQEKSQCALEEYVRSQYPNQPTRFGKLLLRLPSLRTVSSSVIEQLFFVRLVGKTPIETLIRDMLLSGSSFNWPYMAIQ
NR2E3 ag-2 – inhibitors of NR2E3-RetCOR corepressor binding, primary screen, NR2E3 agonist project, biochemical, TR-FRET, GST-NR2E3, biotin-RetCOR; Photoreceptor-specific nuclear receptor (Homo sapiens), Q9Y5X4; 1536-well; inhibition of corepressor binding, % at 4.78 µM; actives 0.12% (n = 320,000); AID 2300, 2010;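 active = percent inhibition above the cutoff of mean plus 3 SD of all tested compounds, set per screening campaign, cut at about 20% in these data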;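 also: 0% = DMSO wells and 100% = biotin wells as full block of FRET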
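Material: NR2E3–RetCOR corepressor complex / Amount: 1.35 nM GST-NR2E3 / Medium: Tris pH 7.5 / Compound: single nominal compound dose of 4.8 µM / Incubation: 5 h at 4 °C / Technique: TR-FRET, Eu(K)-anti-GST donor, streptavidin-D2 acceptor, ex 340, em 617/671 nm / Read-out basis: percent loss of FRET ratio relative to control wells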
GalR3 antag – GalR3 antagonists in HEK293 cells, primary screen, cell-based, fluorescence readout; Galanin receptor type 3 (Homo sapiens), O60755; HEK293 GalR3-CNG cAMP membrane potential fluorescence; galR3 body fused to GalR1 C-terminus; inhibition, % at 3 µM; actives 0.44% (n = 360,000); AID 651719, 2012;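 active = inhibition above the screen-wide average plus 3 SD, cut at about 13% in these data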;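 also: forskolin and galanin both at EC90 stimulate the cells; cAMP rise reported by CNG channel membrane potential dye signal; 0% = forskolin plus galanin with DMSO and 100% = forskolin alone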
SMARCA2 act – SMARCA2 (BRM) function activators, primary screen, cell-based, luminescence, high throughput | activation, % at 9.1 µM | actives 1% (n = 370,000) | MG213 cells, MMTV-luciferase reporter, dexamethasone, overnight; in the data active = activation above about 7.8%;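 also: 0% = vehicle wells and 100% = reference activator wells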
SMARCA2 conf – SMARCA2 (BRM) function activators, confirmation, cell-based, luminescence, triplicate; shares compounds with SMARCA2 act; MG213 cells, MMTV-luciferase with dexamethasone, overnight; MG213 cells expressing E1A, Rb sequestered; DMSO wells 0%, reference activator 100%; activation, % at 9.1 µM; actives 30% (n = 3,500); AID 652260, 2013;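 active = activation above its plate's cutoff, the mean activation of tested wells plus 3 SD, cut at about 7.9% in these data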
GAL4-VP16 Luc – GAL4-VP16 luciferase reporter activation, counter-screen for SMARCA2 (BRM) activator project, cell-based, pG5luc, luminescence, high throughput; AID 686939, 2013; shares compounds with SMARCA2 act; actives 41% (n = 3,500); HEK293 GAL4-VP16 pG5luc reporter; scaled: DMSO wells 0%, SAHA wells 100%; activation, % at 9.1 µM;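 active = activation above the solvent-only control well mean plus 3 SD, averaged across control plates, cut at about 5.2% in these data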
Gal4-VP16 ctr – Gal4-VP16 luciferase reporter inhibitors, counter-screen for COUP-TFII antagonist project, cell-based, luminescence, HEK293 | shares compounds with COUP-TFII inh | inhibition, % at 8.5 µM | actives 25% (n = 2,500); in the data active = inhibition above about 13%
COUP-TFII conf – NR2F2 transcriptional activity inhibitors, confirmation, cell-based, luciferase reporter, HEK293, triplicate | shares compounds with COUP-TFII inh | HEK293 NGFI-A luciferase reporter, luminescence | inhibition, % at 8.5 µM | actives 45% (n = 2,500);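 active = mean inhibition over three repeats above a set limit taken from the earlier primary screen, cut at about 38% in these data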;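 also: 100% = cells given the luciferase reporter alone without the COUP-TF2 vector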
* = called active by the depositor; . = no result given.

SMILES	NR2E3 ag-1	COUP-TFII inh	NR2E3 ag-2	GalR3 antag	SMARCA2 act	Gal4-VP16 ctr	COUP-TFII conf	others
Fc1cccc(-c2cc3nc4c(c(NCc5ccco5)n3n2)CCCC4)c1	-152	-35	4	-6	8.4*	.	.	SMARCA2 conf=8;GAL4-VP16 Luc=11*
Cc1cccn2cc(-c3ccc(NC(=O)Cc4ccccc4)cc3)nc12	-27	54*	7	.	-2	0	-16
O=C(COCc1ccccc1)NC1CCCCN(Cc2ccc(Cl)cc2)C1=O (stereo not drawn)	.	12	.	.	-2	.	.
Cc1noc(C)c1-c1ccc(C(=O)Nc2ccc(C(C)C)cc2)c2occc12	4	5	.	-9	-3	.	.
CCn1cc(C(=O)O)c(=O)c2cc(F)c(N3CCN(C(=S)NC(=O)c4ccccc4C)CC3)cc21	5	-25	-5	-2	-4	.	.
C/C(=N\Nc1ccccn1)c1cccs1	-91	-29	-2	-6	10.0*	.	.	SMARCA2 conf=11*;GAL4-VP16 Luc=6.4*
Cc1cc(C)n2c(NC3CCCCC3)c(-c3ccccn3)nc2n1	-11	-9	.	-9	-2	.	.
COc1ccc(Cn2cc(CN3CC=CS3(=O)=O)nn2)cc1	.	-30	.	.	-1	.	.
OC(c1ccc(F)cc1)c1ncc(-c2ccccc2F)[nH]1 (stereo not drawn)	-84	-22	.	-7	1	.	.
O=C(COC(=O)c1ccccc1Br)NCC1CCCO1 (stereo not drawn)	0	-14	.	-7	2	.	.
CSCCCNC(=O)CN1C(=O)C2CCCCN2C(=O)c2ccccc21 (stereo not drawn)	.	-13	.	.	3	.	.
COc1ccc(-n2c(C)c([N+](=O)[O-])c3ccc(O)c(CN(C)C)c32)cc1	-34	41*	0	-6	-1	29*	33
COc1ccc(C(CC(=O)Nc2nccs2)C(C)C)cc1 (stereo not drawn)	15	10	1	-11	-4	.	.
CC1CN(c2nc3ccccc3nc2SCC(=O)N2CCN(S(=O)(=O)c3ccccc3)CC2)CC(C)O1 (stereo not drawn)	.	43*	.	.	-4	3	10
Cc1cccc(NC(=O)CN2CCN(C(=O)CNC(=O)c3ccc(-c4ccccc4)cc3)CC2)c1C	20	55*	.	-6	-9	-8	16
COc1cc(/C=C2/SC(=Nc3ccc(O)cc3)NC2=O)cc(OC)c1O	11	-16	4	5	8.9*	.	.	SMARCA2 conf=4;GAL4-VP16 Luc=1
COC(=O)[C@]12C[C@H](CC(=O)NCCCN3CCCC3=O)C(=O)N(CCc3ccc(OC)c(OC)c3)C1=C[C@H](C1CCCC1)O[C@@H]2C	.	-11	.	.	4	.	.
O=C(Nc1nc2cc3c(cc2s1)OCCO3)C1=COCCO1	47	81*	0	2	-6	56*	77*
COCCNc1nc(NCc2cccc(OC)c2)c2sccc2n1	-23	19	.	0	2	.	.
COc1ccc(C=C2CS(=O)(=O)CC(=Cc3ccc(OC)cc3)C2=O)cc1	9	71*	.	-2	14*	47*	65*	SMARCA2 conf=-15;GAL4-VP16 Luc=0
COC(=O)[C@]12C[C@H](CC(=O)N3CCOCC3)C(=O)N(Cc3ccc4c(c3)OCO4)C1=C[C@H](C(C)C)O[C@@H]2C1CC1	.	6	.	.	-1	.	.
